Compounds with a hit are over-represented: about 1.5% of the library has one in this group of screens.
NRP1-CendR mod = modulators of CendR peptide binding to human neuropilin-1 | FAM-RPARPAR peptide binding to NRP-1, fluorescence polarization | O14786 | 0.85% of 360,000 active | inhibition, % at 25 µM;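 active means inhibition or corrected inhibition above about 18%, plus a signal ratio from 0.5 to 1.5, limit read from the data, passing the limit was not always enough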
UCH37 DUB inh = inhibitors of human deubiquitinating enzyme UCH37; Q9Y5K5; purified proteasome/UCH37, Ub-AMC cleavage fluorescence; inhibition, % (no concentration beside the values); 0.33% of 330,000 active;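 active means mean inhibition over replicate wells above about 20%, limit read from the data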;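 further: 0% = compound-free wells with enzyme and 100% = wells lacking proteasome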
Target sequence (Q9Y5K5 whole entry, looked up): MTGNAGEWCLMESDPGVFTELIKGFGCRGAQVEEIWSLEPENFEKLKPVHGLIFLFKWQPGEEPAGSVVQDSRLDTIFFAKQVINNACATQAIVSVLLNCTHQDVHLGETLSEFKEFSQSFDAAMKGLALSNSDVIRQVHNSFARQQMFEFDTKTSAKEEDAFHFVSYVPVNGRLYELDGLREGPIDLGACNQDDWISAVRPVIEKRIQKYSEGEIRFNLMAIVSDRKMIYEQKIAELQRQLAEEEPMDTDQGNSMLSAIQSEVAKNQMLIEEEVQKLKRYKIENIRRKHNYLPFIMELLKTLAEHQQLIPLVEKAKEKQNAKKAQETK
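Assay system: Proteasome-bound UCH37. Buffer or medium: pH 7.4 Tris-HCl (50 mM) with ovalbumin, ATP-MgCl2, DTT. Incubation: 30 min preincubation with enzyme, 25 min cleavage at room temperature. Measured by: fluorescence, ex 355 nm, em 460 nm. Read-out basis: percent inhibition. Control set: wells without proteasome as full block, compound-free enzyme plus substrate as uninhibited.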
DAGLB inh = blocks human DAGLB lipase activity. 0.059% of 340,000 active. HEK293T DAGLB membrane lysate, EnzChek fluorogenic substrate. inhibition, % at 5.17 µM. AID 504411; in the data active means inhibition above about 34%;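 further: 0% = enzyme with vehicle and 100% = wells lacking enzyme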
CTSL1 counter = blocks F. hepatica cathepsin L1 in PFM18AAP counter-screen. inhibition, % at 5.96 µM. 0.49% of 300,000 active. recombinant F. hepatica cathepsin L1, Z-Leu-Arg-MCA fluorescence;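 active means inhibition above the mean of all tested compounds plus 3 SD, set per screening campaign, cut at about 17% in these data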;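 further: 0% = plate median of test compound wells and 100% = 1 µM Z-Phe-Ala-diazomethylketone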
MT1-MMP act inh = MT1-MMP (human) activation inhibition; P50281; HT1080 RFP-PRO-GFP cells, GFP/RFP ratio fluorescence, overnight; percent of plate control window, DMSO zero; AID 651647; GFP/RFP ratio change, % at 20 µM; 0.061% of 360,000 active;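 active means GFP/RFP ratio change of at least 30% with cell ATP level not reduced by more than half and red fluorescence within 50% of control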
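Assay system: HT1080 cells carrying an RFP-PRO-GFP reporter | Dosing: Single dose of 20 µM compound, 1% DMSO final | Incubation: Cells overnight before dosing, compound overnight, 37 °C, 5% CO2 | Evaluation: GFP/RFP fluorescence ratio | Control set: DMSO and RFP-L50D-GFP cell wells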
* hit, by the source's call; i = inactive; / = no result given.

SMILES	NRP1-CendR mod	UCH37 DUB inh	DAGLB inh	CTSL1 counter	MT1-MMP act inh
COc1cc(C=NNc2nc(-c3ccc(S(=O)(=O)N(C)C)cc3)cs2)ccc1O	/	-8	/	/	/
CCOc1cc(N2CCOCC2)c(OCC)cc1NC(=O)CN1CCCC(C)C1 (stereo not drawn)	6	3	2	45*	-2
Cc1ccc2c(c1)C(=NO)CCS2	/	0	/	/	/
CCOC(=O)/C(C=Nc1cc(C)nn1-c1ccccc1)=C(\C)O	/	8	/	/	/
C/C(CC(=O)Nc1ccc(Cl)c(C(F)(F)F)c1)=N\NC(N)=S	13	/	0	40*	-4
O=C(O)COc1ccc2oc3c(c2c1)CCCC3	-7	3	0	-3	-1
CC(=O)c1cn(CC(=O)NCC2CCCO2)c2ccccc12 (stereo not drawn)	20*	4	0	0	4
C[n+]1c(/C=C/c2ccc(O)cc2)ccc2ccccc21	-22	16	1	1	3
COc1ccc(C2C(O)C(c3c[nH]c4ccccc34)=NN2C(=O)CCl)cc1 (stereo not drawn)	-9	1	3	43*	-37
C=CC[C@@H]1C=C[C@H](ON=C[C@@H](NS(=O)(=O)c2ccc(C)cc2)[C@H](C)/C=C/CC(=O)OC)[C@@H](CO)O1	/	1	/	/	/
Cc1[nH]c2ccccc2c1SCC(=O)NC1CCCCC1	-14	2	-1	23*	2
Cc1cccn2c(=O)c(/C=C(\C#N)C(=O)NC3CCS(=O)(=O)C3)c(N3CCC(C)CC3)nc12 (stereo not drawn)	-13	-4	-3	17*	-17
COc1cccc(N=CC2=C(O)CCCC2=O)c1	8	11	0	2	4
CCOC(=O)C(Cc1ccc(O)cc1)NC(=O)CNC(=O)C(CC(C)C)NC(=O)OC(C)(C)C (stereo not drawn)	0	1	-4	29*	2
CCOc1ccc(C=NNC(=O)c2[nH]ncc2Br)c(O)c1	/	-4	/	/	/
CCCCNC(=O)[C@@H]1CCCN1S(=O)(=O)c1cccc2cccnc12	33*	3	0	0	-1
Cc1nn(-c2cc(N3CCCCC3)ccc2N)c(=O)c2ccccc12	3	2	2	1	6
Cc1c(C#N)c(O)n(CCO)c(=O)c1N=Nc1ccc(S(N)(=O)=O)cc1	-3	21*	3	14	10
COc1ccc(NC(=O)Nc2cccc(C(F)(F)F)c2)cn1	28*	3	-2	1	1
Cc1ccccc1OCC(=O)OC(C)C(=O)NC1CCCC1 (stereo not drawn)	-13	5	4	/	0
CC(=NOCC(=O)Nn1c(=O)[nH]c2ccccc2c1=O)c1ccccc1	/	-4	/	/	/
CC(=O)c1c(C)[nH]c(C(=O)OCC(=O)NCc2cccs2)c1C	21*	3	0	/	-1
Cc1noc(C)c1NC(=O)N(C)C[C@H]1Oc2c(NC(=O)c3ccncc3)cccc2C(=O)N([C@H](C)CO)C[C@@H]1C	-4	1	-6	/	12
Cc1ccc(NC(=O)C(C)N=C2NS(=O)(=O)c3ccccc32)cc1F (stereo not drawn)	21*	-1	-1	-2	2
CC(=NNC(=O)CSc1nc2ccccc2n1C)c1ccco1	/	-1	/	/	/
SMILES	NRP1-CendR mod	UCH37 DUB inh	DAGLB inh	CTSL1 counter	MT1-MMP act inh
C=CCOc1ccc(C=NNC(=O)c2c(C)nc3ccc(Cl)cn23)cc1	/	3	/	/	/
CCn1c(C)nc2cc(N)ccc21	10	5	-1	4	3
CCN1C[C@@H]2[C@@H]3C(=O)N(Cc4ccccc4)C(=O)[C@@H]3[C@](CC)(C1=O)N2C(=O)c1ccc(C(F)(F)F)cc1	30*	-1	-3	/	1
C#CCOCCOCCOCCNc1nc(N2CCN(C(=O)Cn3cc(CCO)nn3)CC2)nc(N2CCN(C(=O)[C@H]([C@@H](C)CC)n3cc(CCCN=C(N)N)nn3)CC2)n1	-1	2	3	/	-1
OCCOCCn1c(C(CO)Nc2nc(-c3cccc(Br)c3)cs2)nc2ccccc21 (stereo not drawn)	23*	1	0	0	4
CC(=NNC(=O)c1cc(Br)ccc1O)c1cccs1	/	1	/	/	/
O=C(O)COc1ccccc1C=NNc1ccc(S(=O)(=O)N2CCOCC2)cc1[N+](=O)[O-]	/	23*	/	/	/
COc1ccccc1C=NOC(=O)c1ccc(C)cc1	/	3	/	/	/
CC(=NNc1ccc(C(=O)O)cc1)c1ccc(O)c(O)c1O	/	21*	/	/	/
CN1CCN(C(=O)c2ccc(N(C)S(=O)(=O)c3cccs3)cc2)CC1	22*	-3	1	-2	-3
CC(C)(C)N1C(=O)[C@H]2[C@@H](c3ccc(Br)cc3)N3C(=O)N(c4ccccc4)C(=O)[C@@]3(Cc3ccccc3)[C@H]2C1=O	-1	27*	-5	0	0
COc1ccc(C=NOCC(=O)N(Cc2ccc(OC)cc2)c2ccccc2C(=O)O)cc1	/	0	/	/	/
COc1cc(OC)cc(C(=O)N[C@H](C(=O)OCC(=O)Nc2cccc(F)c2)C(C)C)c1	-10	-14	-6	-39	6
O=C(O)CCCCCNC(=O)Nc1ccc2c(c1)OCCO2	-3	-3	3	-3	2
O=C(CCC(=O)N1CCCc2ccccc21)N1CCN(S(=O)(=O)c2ccccc2)CC1	28*	0	-1	-7	1
O=C(NCc1ccc(Cl)cc1)C1CCCN(C(=O)c2ccc(Cl)cc2)C1 (stereo not drawn)	-4	0	0	/	-1
O=C(NCc1ccco1)c1ccc(N2CCCCC2)c([N+](=O)[O-])c1	4	-11	3	-8	3
Cc1ccc(C(=O)C2=C(O)C(=O)N(CCCN3CCOCC3)C23C(=O)N(C)c2ccccc23)o1 (stereo not drawn)	9	6	0	8	0
CC(=O)N1CCc2cc(S(=O)(=O)CCC(=O)NCc3ccc4c(c3)OCO4)ccc21	10	0	0	18*	6
CC(C)=CC(O)C/C(C)=C/COc1ccc2ccc(=O)oc2c1 (stereo not drawn)	26*	-115	-2	1	-42
CC(=O)NCc1ccc(S(=O)(=O)NN=Cc2ccccc2)cc1	/	2	/	/	/
Cc1cccc(CN2CCN(C3CN(Cc4cn(Cc5cccc(Cl)c5)nn4)S(=O)(=O)C3)CC2)c1 (stereo not drawn)	23*	/	/	/	4
COc1cc(OC)cc(C(=O)N2CCCC(Nc3ccc(F)cc3)C2)c1 (stereo not drawn)	22*	3	-2	0	-4
COc1ccc(OCC(=O)O/N=C(\N)Cc2ccc(Cl)cc2)cc1	5	3	-6	30*	4
CCOC(=O)[C@]12CCCC=C1N(Cc1ccco1)C(=O)[C@H](CC(=O)N1CCSCC1)C2	20*	/	/	/	4
Cc1ccc2c(c1)C(=O)C(=O)N2Cc1ccccc1	9	-3	-1	/	2
CCOC(=O)C1(C)C(C(=O)OC)=C(c2ccc(OC)cc2)c2ccccc2N1C(=O)OC (stereo not drawn)	6	1	-3	/	-2
O=C1C2CC=C(Cl)CC2C(=O)N1CCCCCCN1C(=O)C2CC=C(Cl)CC2C1=O (stereo not drawn)	-4	3	7	42*	-16

Screening data: PubChem BioAssay, several laboratories
